In ChEMBL document CHEMBL1156585, “New NSAIDs-NO hybrid molecules with antiproliferative properties on human prostatic cancer cell lines” (Bioorg Med Chem Lett, 2008):
Calls of active or inactive are those of the source. No cut-off for these calls is given here.

Columns and labels:
PC-3 [1] = experiment: Antiproliferative activity against human PC3 cells at 100 uM after 72 hrs by MTT assay; assay type: functional; conditions: PC-3, 72 h
Procedure, shortened: (§1)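 PC3 prostate cancer cells kept in RPMI 1640 with 10% fetal calf serum at 37 °C, 5% CO₂. Seeded at 1.8 × 10⁴ cells/well, grown 3 days, then serum-starved 24 h to synchronize. Exposed to compounds at 1, 10, 50 and 100 µM (as solubility allows) in <0.1% DMSO for 72 h. Growth read by colorimetric MTT test.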

Blood [2] = experiment: Induction of profen release in human whole blood at 10 uM after 22 hrs by HPLC; assay type: functional
Procedure, shortened: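 Same blood pool as the COX inhibition runs. Compound incubated 22 h, then the free profen released was measured as a percentage ratio.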

[3] = molecular target: T1, Prostaglandin G/H synthase 2 (Homo sapiens, UniProt P35354); experiment: Inhibition of COX2 in human whole blood; assay type: tissue-based
T1 sequence (P35354 whole entry): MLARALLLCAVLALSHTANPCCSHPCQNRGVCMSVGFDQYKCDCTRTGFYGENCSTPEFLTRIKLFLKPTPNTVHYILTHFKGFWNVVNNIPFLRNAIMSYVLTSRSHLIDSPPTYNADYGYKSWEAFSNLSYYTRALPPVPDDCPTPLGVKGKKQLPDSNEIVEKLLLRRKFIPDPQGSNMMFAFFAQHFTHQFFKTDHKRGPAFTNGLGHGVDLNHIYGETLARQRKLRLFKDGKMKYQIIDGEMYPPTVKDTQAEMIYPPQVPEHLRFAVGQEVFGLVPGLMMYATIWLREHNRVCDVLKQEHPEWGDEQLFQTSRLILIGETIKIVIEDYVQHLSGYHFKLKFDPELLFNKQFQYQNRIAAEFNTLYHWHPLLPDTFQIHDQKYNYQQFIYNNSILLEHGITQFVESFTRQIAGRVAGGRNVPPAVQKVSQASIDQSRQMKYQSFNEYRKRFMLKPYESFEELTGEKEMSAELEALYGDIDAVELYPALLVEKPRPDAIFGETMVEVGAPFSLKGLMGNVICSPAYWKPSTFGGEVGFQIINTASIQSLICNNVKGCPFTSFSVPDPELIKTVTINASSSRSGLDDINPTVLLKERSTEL

[4] = molecular target: Prostaglandin G/H synthase 1 (Homo sapiens, UniProt P23219); experiment: Inhibition of COX1 in human whole blood; assay type: tissue-based
Blood [5] = experiment: Induction of nitric oxide release in human whole blood after 6 hrs by EPR spectroscopy; assay type: functional, tissue-based
PC-3 [6] = experiment: Antiproliferative activity against human PC3 cells after 72 hrs by MTT assay; assay type: functional, cell-based; conditions: PC-3, 72 h; procedure, shortened: as §1

Prostaglandin G/H synthase 1, sequence (P23219 whole entry): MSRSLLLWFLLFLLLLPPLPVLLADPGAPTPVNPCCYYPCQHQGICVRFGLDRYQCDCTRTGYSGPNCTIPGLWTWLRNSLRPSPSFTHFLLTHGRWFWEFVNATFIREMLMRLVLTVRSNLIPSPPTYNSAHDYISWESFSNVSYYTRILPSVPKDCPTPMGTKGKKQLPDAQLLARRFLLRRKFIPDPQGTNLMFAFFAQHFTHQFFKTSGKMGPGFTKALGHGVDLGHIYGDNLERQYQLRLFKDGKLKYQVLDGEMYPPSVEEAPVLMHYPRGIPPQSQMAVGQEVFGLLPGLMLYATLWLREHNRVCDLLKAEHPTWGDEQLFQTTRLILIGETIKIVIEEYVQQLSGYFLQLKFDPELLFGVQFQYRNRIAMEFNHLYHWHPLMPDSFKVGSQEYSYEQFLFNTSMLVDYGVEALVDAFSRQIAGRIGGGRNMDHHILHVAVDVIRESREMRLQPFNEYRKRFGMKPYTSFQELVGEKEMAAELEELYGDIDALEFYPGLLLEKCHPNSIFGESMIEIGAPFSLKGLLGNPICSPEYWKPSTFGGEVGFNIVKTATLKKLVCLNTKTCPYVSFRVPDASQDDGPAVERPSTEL

| SMILES | inhibition at 100 µM (PC-3 [1]) [%] | Activity (Blood [2]) [%] | IC50 [3] [nM] | IC50 [4] [nM] | Activity (Blood [5]) | IC50 (PC-3 [6]) [nM] |
| --- | --- | --- | --- | --- | --- | --- |
| CC(COC(=O)C(C)c1ccc(C(=O)c2cccs2)cc1)O[N+](=O)[O-] (stereo not drawn) | 13 | 86 | 4560 | 570 | – | – |
| CC(C(=O)OCCO[N+](=O)[O-])c1cccc(C(=O)c2ccccc2)c1 (stereo not drawn) | 26 | 73 | 770 | 450 | – | – |
| CC(C(=O)OCC(CO[N+](=O)[O-])O[N+](=O)[O-])c1ccc(C(=O)c2cccs2)cc1 (stereo not drawn) | 33 | 73 | 2700 | 480 | – | – |
| CC(C(=O)OCCO[N+](=O)[O-])c1ccc(C(=O)c2cccs2)cc1 (stereo not drawn) | 7 | 46 | 5800 | 580 | – | – |
| CC(C(=O)O)c1cccc(C(=O)c2ccccc2)c1 (stereo not drawn) [KETOPROFEN] | 0 | – | – | – | – | – |
| CC(C(=O)O)c1ccc(C(=O)c2cccs2)cc1 (stereo not drawn) [SUPROFEN] | 0 | – | 2750 | 560 | – | – |
| CC(COC(=O)C(C)c1cccc(C(=O)c2ccccc2)c1)O[N+](=O)[O-] (stereo not drawn) | 26 | 70 | 730 | 600 | Active | – |
| CC(C(=O)O)c1ccc2c(c1)[nH]c1ccc(Cl)cc12 (stereo not drawn) [CARPROFEN] | 5 | – | – | – | – | – |
| CC(C(=O)OCCO[N+](=O)[O-])c1ccc2c(c1)[nH]c1ccc(Cl)cc12 (stereo not drawn) | – | 88 | 65000 | 110000 | – | 48000 |
| CC(COC(=O)C(C)c1ccc2c(c1)[nH]c1ccc(Cl)cc12)O[N+](=O)[O-] (stereo not drawn) | – | 100 | 45000 | 123000 | – | 48000 |
| CC(C(=O)OCC(CO[N+](=O)[O-])O[N+](=O)[O-])c1cccc(C(=O)c2ccccc2)c1 (stereo not drawn) | 21 | 79 | 740 | 580 | – | – |
